From ChEMBL document CHEMBL4049430, “Indazole-6-phenylcyclopropylcarboxylic Acids as Selective GPR120 Agonists with in Vivo Efficacy” (J Med Chem, 2017)
Activity calls are given as the source filed them. No cut-off for these calls is given here.

Key:
[1] = target: Free fatty acid receptor 1 (Mus musculus) (UniProt Q76JU9); test: Agonist activity at mouse GPR40 expressed in HEK293 cells assessed as increase in intracellular calcium level after 5 mins by FLUO-4-AM dye-based FLIPR assay relative to control; format: functional, cell-based
Sequence of Free fatty acid receptor 1 (Mus musculus) (Q76JU9 whole entry): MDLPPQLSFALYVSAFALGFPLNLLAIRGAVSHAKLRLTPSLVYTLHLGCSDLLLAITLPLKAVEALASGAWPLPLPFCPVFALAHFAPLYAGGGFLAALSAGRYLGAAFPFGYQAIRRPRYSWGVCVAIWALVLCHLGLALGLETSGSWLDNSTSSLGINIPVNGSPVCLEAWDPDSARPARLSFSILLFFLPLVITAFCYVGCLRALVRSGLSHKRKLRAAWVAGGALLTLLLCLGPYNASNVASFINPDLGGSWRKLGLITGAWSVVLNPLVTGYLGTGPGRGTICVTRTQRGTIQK
In short: (§1)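 HEK293s cells stably expressing mouse GPR40 were seeded 24 h before assay and loaded for 1 h with calcium 3/Fluo-4 AM in HBSS, 20 mM HEPES, 0.01% BSA, 2.5 mM probenecid, pH 7.4. FLIPR Tetra took 10 baseline reads, then read for 5 min after addition. Runs were in duplicate, 9 points, 100 μM to 7 nM final, as % of maximal eladic acid control.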

[2] = target: T1, Free fatty acid receptor 4 (Homo sapiens, UniProt Q5NUL3); test: Agonist activity at human GPR120 expressed in CHO-FlpIn cells after 15 mins by DMR assay; format: cell-based
T1 sequence (Q5NUL3 whole entry): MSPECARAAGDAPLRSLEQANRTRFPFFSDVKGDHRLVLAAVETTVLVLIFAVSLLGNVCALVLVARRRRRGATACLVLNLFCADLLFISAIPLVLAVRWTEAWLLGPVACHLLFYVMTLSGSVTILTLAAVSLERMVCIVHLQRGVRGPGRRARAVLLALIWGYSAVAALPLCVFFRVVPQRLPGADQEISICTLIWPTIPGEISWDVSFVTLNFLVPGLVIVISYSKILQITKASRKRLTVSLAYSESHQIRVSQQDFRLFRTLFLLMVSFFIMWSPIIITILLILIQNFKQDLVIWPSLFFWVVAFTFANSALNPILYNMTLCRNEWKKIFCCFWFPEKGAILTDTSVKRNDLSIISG
In short: (§2)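 Cryopreserved CHO FlpIn cells stably expressing human or mouse GPR120 were seeded 48 h before assay, serum-starved for 24 h, then held 2 h in HBSS/20 mM HEPES/0.01% BSA (pH 7.4) with 0.5% DMSO. DMR was read over a 10 min baseline and for 15 min after addition. Runs were in duplicate, 10 points, 16 μM to 0.8 nM final, as % of maximal control agonist.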

[3] = target: Free fatty acid receptor 1 (Mus musculus, UniProt Q76JU9); test: Agonist activity at mouse GPR40 expressed in HEK293 cells assessed as increase in intracellular calcium level after 5 mins by FLUO-4-AM dye-based FLIPR assay; format: functional, cell-based; in short: as §1
Sequence of Free fatty acid receptor 1 (Q76JU9 whole entry): as the sequence (Q76JU9 whole entry) above

[4] = target: T2, Free fatty acid receptor 4 (Homo sapiens) (UniProt Q5NUL3); test: Agonist activity at human GPR120 expressed in CHO-FlpIn cells after 15 mins by DMR assay relative to control; format: cell-based; in short: as §2
T2 sequence (whole entry): T1 sequence (Q5NUL3 whole entry)

[5] = Octanol-buffer partition coefficient, log D of the compound at pH 7.4 after 30 mins by LC-UV based shake-flask method
[6] = Protein binding in mouse plasma assessed as unbound fraction after 24 hrs by equilibrium dialysis; format: ADME, cell-free
[7] = Cmax in mouse at 5 mg/kg administered through oral gavage after 24 hrs; format: ADME, organism-based; set-up: dose 5 mg/kg, route oral; conditions: in vivo
[8] = Clearance in mouse at 2.5 mg/kg, iv after 24 hrs; format: ADME, organism-based; conditions: in vivo
[9] = Ratio of drug level in mouse brain to blood at 5 mg/kg administered through oral gavage after 2 hrs; format: ADME, organism-based
[10] = target: T3, Free fatty acid receptor 4 (Mus musculus, UniProt Q7TMA4); test: Agonist activity at mouse GPR120 expressed in CHO-FlpIn cells after 15 mins by DMR assay; format: cell-based; in short: as §2
T3 sequence (Q7TMA4 whole entry): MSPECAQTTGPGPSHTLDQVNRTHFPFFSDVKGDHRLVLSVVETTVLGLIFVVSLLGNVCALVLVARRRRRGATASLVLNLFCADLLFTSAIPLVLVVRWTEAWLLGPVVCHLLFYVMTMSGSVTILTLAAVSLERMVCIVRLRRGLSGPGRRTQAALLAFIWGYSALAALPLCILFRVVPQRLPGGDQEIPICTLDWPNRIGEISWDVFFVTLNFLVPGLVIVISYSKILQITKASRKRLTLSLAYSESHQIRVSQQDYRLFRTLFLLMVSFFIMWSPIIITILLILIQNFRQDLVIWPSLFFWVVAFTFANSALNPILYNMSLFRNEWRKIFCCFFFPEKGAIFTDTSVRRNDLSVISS

[11] = Volume of distribution at steady state in mouse at 2.5 mg/kg, iv after 24 hrs; format: ADME, organism-based; conditions: in vivo, read-out: Vdss
[12] = target: T4, Free fatty acid receptor 4 (Mus musculus) (UniProt Q7TMA4); test: Agonist activity at mouse GPR120 expressed in CHO-FlpIn cells after 15 mins by DMR assay relative to control; format: cell-based; in short: as §2
T4 sequence (whole entry): T3 sequence (Q7TMA4 whole entry)

[13] = Oral bioavailability in mouse at 5 mg/kg after 24 hrs; format: ADME, organism-based; conditions: in vivo
[14] = Ratio of unbound drug level in mouse brain to blood at 5 mg/kg administered through oral gavage after 2 hrs; conditions: brain
[15] = Ratio of unbound drug level in wild-type mouse brain to blood at 100 mg/kg administered through oral gavage 30 mins prior to glucose challenge measured after 90 mins; conditions: brain
[16] = test system: Mus musculus; test: Antidiabetic activity in GPR120 knockout mouse assessed as reduction in glucose excursion at 100 mg/kg administered through oral gavage 30 mins prior to glucose challenge measured after 90 mins by OGTT; format: functional, organism-based
In short: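 OGTT used in-house C57BL/6J mice aged 10–11 weeks. GPR120 knockout and wild-type controls were bred in house, back-crossed onto C57BL/6J, and used at 9–10 weeks. Compound was given as a suspension: a concentrated stock was made at rt the day before and diluted on study day to the dosing concentrations.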

O=C(O)CCc1ccc(-c2cc(F)c3cnn(-c4ccccn4)c3c2)cc1
Efficacy [1]: 126%
EC50 [2]: 470 nM
EC50 [3]: 2600 nM
Efficacy [4]: 100%
logD at 0.5 h [5]: 2.8

C[C@H](Cc1ccc(-c2ccc3cnn(-c4ccccn4)c3c2)cc1)C(=O)O
Efficacy [1]: 18%
EC50 [2]: 4300 nM
EC50 [3]: > 100000 nM
Efficacy [4]: 88%

Cc1nn(-c2ccccn2)c2cc(-c3cccc(CC(=O)O)c3)ccc12
EC50 [2]: > 17000 nM
Efficacy [4]: 3%

Cc1nn(-c2ccccn2)c2cc(-c3ccc([C@H]4C[C@@H]4C(=O)O)cc3)ccc12 [listing 1 of 2 here]
Efficacy [1]: 10%
Efficacy [4]: 95%

Cc1nn(-c2ccccn2)c2cc(-c3ccc([C@@H]4C[C@H]4C(=O)O)cc3)ccc12
Efficacy [1]: 2%
EC50 [2]: > 17000 nM
EC50 [3]: > 100000 nM
Efficacy [4]: 26%

COc1cc(CCC(=O)O)ccc1-c1ccc2c(C)nn(-c3ccccn3)c2c1
Efficacy [1]: 62%
EC50 [2]: 720 nM
EC50 [3]: 8200 nM
Efficacy [4]: 82%
logD at 0.5 h [5]: 2.4

COc1nn(-c2ccc(C)cc2)c2cc(-c3ccc([C@H]4C[C@@H]4C(=O)O)cc3)cc(F)c12
Efficacy [1]: 11%
EC50 [2]: 78 nM
fraction unbound at 24 h [6]: 0.0011
Cmax [7]: 5 µM
clearance [8]: 0.4 mL/min/kg
Kp at 2 h [9]: 0.44
EC50 [10]: 17 nM
EC50 [3]: > 100000 nM
Vd [11]: 0.7 L/kg
Efficacy [4]: 115%
Efficacy [12]: 176%
bioavailability [13]: 19%
logD at 0.5 h [5]: > 4.2

Cc1nn(-c2ccccn2)c2cc(-c3ccc([C@H]4C[C@H]4C(=O)O)cc3)ccc12 (racemic)
Efficacy [1]: 81%
EC50 [2]: > 17000 nM
EC50 [3]: 19000 nM
Efficacy [4]: 9%

C[C@@H](Cc1ccc(-c2ccc3cnn(-c4ccccn4)c3c2)cc1)C(=O)O
Efficacy [1]: 31%
EC50 [2]: 4000 nM
EC50 [3]: 3800 nM
Efficacy [4]: 100%

Cc1nn(-c2ccccn2)c2cc(-c3ccc([C@H]4C[C@@H]4C(=O)O)cc3)ccc12 [listing 2 of 2 here]
EC50 [2]: 690 nM
EC50 [3]: > 100000 nM

Cc1nn(-c2ccccn2)c2cc(-c3ccc(CC(=O)O)cc3)ccc12
EC50 [2]: > 17000 nM
Efficacy [4]: 8%

N#Cc1nn(-c2ccccn2)c2cc(-c3ccc(CCC(=O)O)cc3)ccc12
Efficacy [1]: 124%
EC50 [2]: 4800 nM
EC50 [3]: 2000 nM
Efficacy [4]: 87%
logD at 0.5 h [5]: 3

Cc1nn(-c2ccccn2)c2cc(-c3ccc(CCC(=O)O)cc3C#N)ccc12
Efficacy [1]: 47%
EC50 [2]: 2400 nM
EC50 [3]: 6100 nM
Efficacy [4]: 80%
logD at 0.5 h [5]: 2.2

O=C(O)CCc1ccc(-c2ccc3cnn(-c4ccccn4)c3c2)cc1
Efficacy [1]: 106%
EC50 [2]: 990 nM
EC50 [3]: 4500 nM
Efficacy [4]: 114%
logD at 0.5 h [5]: 2.4

COc1nn(-c2ccccn2)c2cc(-c3ccc(CCC(=O)O)cc3)ccc12
Efficacy [1]: 96%
EC50 [2]: 250 nM
EC50 [3]: 2600 nM
Efficacy [4]: 122%
logD at 0.5 h [5]: 3.3

Cc1nn(-c2ccccn2)c2cc(-c3ccc(CCC(=O)O)cc3)ccc12
Efficacy [1]: 95%
EC50 [2]: 640 nM
EC50 [3]: 1400 nM
Efficacy [4]: 107%

Cc1nn(-c2ccccn2)c2cc(-c3ccc(CCC(=O)O)cc3)ncc12
Efficacy [1]: 86%
EC50 [2]: 2600 nM
EC50 [3]: 9200 nM
Efficacy [4]: 78%
logD at 0.5 h [5]: 1.6

Cc1nn(-c2ccccn2)c2cc(-c3ccc([C@H]4C[C@@H]4C(=O)O)cc3)ccc12 (racemic) [listing 1 of 2 here]
Efficacy [1]: 6%
Efficacy [4]: 87%

Cc1nn(-c2ccccn2)c2cc(-c3ccc([C@H]4C[C@@H]4C(=O)O)cc3)ccc12 (racemic) [listing 2 of 2 here]
EC50 [2]: 850 nM
EC50 [3]: > 100000 nM

Cc1ccc(-n2nc(C)c3c(F)cc(-c4ccc([C@H]5C[C@@H]5C(=O)O)cc4)cc32)cc1
Efficacy [1]: 14%
EC50 [2]: 520 nM
EC50 [10]: 540 nM
EC50 [3]: > 100000 nM
Efficacy [4]: 88%
Efficacy [12]: 112%
logD at 0.5 h [5]: 4.2

Cc1nn(-c2ccccn2)c2cc(-c3ccc(CCC(=O)O)cc3Cl)ccc12
Efficacy [1]: 102%
EC50 [2]: 710 nM
EC50 [3]: 1200 nM
Efficacy [4]: 113%
logD at 0.5 h [5]: 3.3

CCc1nn(-c2ccccn2)c2cc(-c3ccc(CCC(=O)O)cc3)ccc12
Efficacy [1]: 93%
EC50 [2]: 760 nM
EC50 [3]: 1100 nM
Efficacy [4]: 75%
logD at 0.5 h [5]: 3.3

Cc1nn(-c2ccccn2)c2cc(-c3ccc(C(C)CC(=O)O)cc3)ncc12 (configuration not stated)
Efficacy [1]: 50%
EC50 [2]: 12000 nM
EC50 [3]: 61000 nM
Efficacy [4]: 28%

Cc1cc(-c2ccc(CCC(=O)O)cc2)cc2c1cnn2-c1ccccn1
Efficacy [1]: 82%
EC50 [2]: 4600 nM
EC50 [3]: 2600 nM
Efficacy [4]: 70%
logD at 0.5 h [5]: 2.6

Cc1nn(-c2ccccn2)c2cc(-c3ccc(CC(C)(C)C(=O)O)cc3)ccc12
Efficacy [1]: 18%
EC50 [2]: 4100 nM
EC50 [3]: > 100000 nM
Efficacy [4]: 79%

Cc1nn(-c2ccccn2)c2cc(-c3ccc(CCCC(=O)O)cc3)ccc12
Efficacy [1]: 117%
EC50 [2]: 260 nM
EC50 [3]: 2100 nM
Efficacy [4]: 128%

Cc1nn(-c2ccccn2)c2cc(-c3cccc(CCC(=O)O)c3)ccc12
Efficacy [1]: 0%
EC50 [2]: > 17000 nM
EC50 [3]: > 100000 nM
Efficacy [4]: 28%

N#Cc1cc(-c2ccc(CCC(=O)O)cc2)cc2c1cnn2-c1ccccn1
Efficacy [1]: 113%
EC50 [2]: 2000 nM
EC50 [3]: 19000 nM
Efficacy [4]: 78%
logD at 0.5 h [5]: 2.2

O=C(O)CCc1ccc(-c2ccc3c(OCc4ccccc4)nn(-c4ccccn4)c3c2)cc1
Efficacy [1]: 81%
EC50 [2]: > 17000 nM
EC50 [3]: 1300 nM
Efficacy [4]: 2%

Cc1ccc(-n2nc(C)c3ccc(-c4ccc([C@H]5C[C@@H]5C(=O)O)cc4)cc32)cc1
Efficacy [1]: 1%
fraction unbound at 24 h [6]: 0.0049
Cmax [7]: 7.9 µM
clearance [8]: 9.6 mL/min/kg
Kp at 2 h [9]: 0.82
EC50 [10]: 510 nM
Kp uu at 2 h [14]: 0.22
Kp uu at 1.5 h [15]: 0.27
Vd [11]: 1.2 L/kg
Activity [16]: inactive
Efficacy [4]: 100%
Efficacy [12]: 91%
bioavailability [13]: 136%

Cc1nn(-c2ccccn2)c2cc(-c3ccc(CCC(=O)O)cc3F)ccc12
Efficacy [1]: 105%
EC50 [2]: 600 nM
EC50 [3]: 1500 nM
Efficacy [4]: 113%
logD at 0.5 h [5]: 2.9

Cc1ccc(-n2nc(C)c3cnc(-c4ccc([C@H]5C[C@@H]5C(=O)O)cc4)cc32)cc1
Efficacy [1]: 12%
EC50 [2]: 900 nM
EC50 [10]: 640 nM
EC50 [3]: > 100000 nM
Efficacy [4]: 76%
Efficacy [12]: 99%
logD at 0.5 h [5]: 2.6
